The results in this text go back to ChEMBL document CHEMBL4017505 (J Med Chem, 2017).

Structures are written as SMILES. Active and inactive are the calls of the source. The calls are words filed in the database; no cut-off is given here.

Data set [1] addresses Kappa-type opioid receptor (Homo sapiens) (UniProt P41145).
Data set [2] has as its system Mus musculus. The data set can be described thus: In vivo antagonist activity at kappa opioid receptor in CD-1 mouse assessed as reversal of U50,488-induced inhibition of acetic acid-mediated writhing at 10 mg/kg, sc treated 15 mins prior to U50,488 measured for 10 mins starting 5 mins post acetic acid challenge. In kind it is functional, organism-based. The procedure, abridged:
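Male CD1 mice received test compound 10 mg/kg sc, then U50,488 2 mg/kg sc 15 min later. Acetic acid 0.6% ip given 25 min after U50,488 dosing; writhes counted for 10 min. Compared with saline controls. ≥5 mice per group, sc volume 10 μL/g.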
(In general: Writhing tests count abdominal constrictions after an irritant is injected.)

Data set [3] relates to Mus musculus. The data set can be described thus: Antinociceptive activity in CD-1 mouse assessed as inhibition of acetic acid-induced writhing at 10 mg/kg, sc treated 30 mins prior to test followed by acetic acid challenge measured for 10 mins starting 5 mins post acetic acid challenge. In kind it is functional, organism-based. The procedure, abridged:
(§1)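 Male CD1 mice (30–35 g, 6–8 weeks) given compound or saline sc at 10 μL/g. […] ED50 by Litchfield–Wilcoxon from dose–response. Doses expressed as salts; ≥5 mice per group, each used once.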

The test system of data set [4] is Mus musculus. The data set can be described thus: Antinociceptive activity in sc dosed CD-1 mouse assessed as inhibition of acetic acid-induced writhing treated 30 mins prior to test followed by acetic acid challenge measured for 10 mins starting 5 mins post acetic acid challenge. In kind it is functional. The method, boiled down:
as §1

Data set [5] concerns the target Kappa-type opioid receptor (Homo sapiens) (UniProt P41145). Briefly: Agonist activity at human kappa opioid receptor expressed in CHO cell membranes after 60 mins by [35S]GTPgammaS binding assay relative to U69,593. Format: functional. The procedure, abridged: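 Membranes (8–15 μg) from CHO cells stably expressing human KOP, in 20 mM HEPES, 10 mM MgCl2, 100 mM NaCl, pH 7.4. Incubated with 0.05 nM [35S]GTPγS, 10 μM GDP and graded compound for 60 min at 25 °C. Nonspecific binding with 10 μM GTPγS; basal binding without ligand. Filtered and counted. Efficacy given as % stimulation relative to U69,593. Duplicates, ≥3 experiments.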
Background: GTPγS is a poorly hydrolysed GTP analogue; its binding reports G protein activation.

Data set [6] relates to Mus musculus. The data set can be described thus: Antinociceptive activity in CD-1 mouse assessed as inhibition of acetic acid-induced writhing at 1 mg/kg, sc treated 30 mins prior to test followed by acetic acid challenge measured for 10 mins starting 5 mins post acetic acid challenge in presence of KOP receptor antagonist nor-BNI. Format: functional, organism-based. The method, boiled down:
(§2)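 Writhing test in male CD1 mice: nor-BNI 20 mg/kg sc given 24 h before sc test compound. Acetic acid 0.6% ip at 25 min after compound; writhes counted for 10 min. Inhibition calculated as % reduction against saline controls. ≥5 mice per group.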

In data set [7] the test system is Mus musculus. Briefly: Toxicity in CD-1 mouse assessed as motor impairment at […], sc treated 30 mins prior to test by rotarod test. Particulars: in vivo, 0.5 h. In kind it is organism-based. (In the rotarod test animals must keep their balance on a rotating rod.)
Data set [8] deals with Mus musculus. Briefly: Toxicity in CD-1 mouse assessed as motor impairment at 5 to 10 mg/kg, sc treated 30 mins prior to test by rotarod test. Format: organism-based. Particulars: in vivo, 0.5 h.
The subject of data set [9] is Mus musculus. Briefly: Toxicity in CD-1 mouse assessed as motor impairment at 7.5 mg/kg, sc treated 30 mins prior to test by rotarod test. In kind it is organism-based. To be noted: in vivo, 0.5 h.
Data set [10] concerns Mus musculus. The data set can be described thus: Toxicity in CD-1 mouse assessed as motor impairment at 15 mg/kg, sc treated 30 mins prior to test by rotarod test. To be noted: in vivo, 0.5 h. In kind it is organism-based.
Data set [11] deals with Mus musculus. Briefly: Antinociceptive activity in CD-1 mouse assessed as inhibition of acetic acid-induced writhing at 5 mg/kg, sc treated 30 mins prior to test followed by acetic acid challenge measured for 10 mins starting 5 mins post acetic acid challenge in presence of KOP receptor antagonist nor-BNI. In kind it is functional, organism-based. The method, boiled down: as §2

Data set [12] concerns Mus musculus. The data set can be described thus: Toxicity in CD-1 mouse assessed as motor impairment at 10 to 20 mg/kg, sc treated 30 mins prior to test by rotarod test. Format: organism-based. To be noted: in vivo, 0.5 h.
Data set [13] deals with Mus musculus. Briefly: Antinociceptive activity in CD-1 mouse assessed as inhibition of acetic acid-induced writhing at […], sc treated 30 mins prior to test followed by acetic acid challenge measured for 10 mins starting 5 mins post acetic acid challenge in presence of KOP receptor antagonist nor-BNI. In kind it is functional, organism-based.
For data set [14], the system named is Mus musculus. The data set can be described thus: Toxicity in CD-1 mouse assessed as motor impairment at 5 mg/kg, sc treated 30 mins prior to test by rotarod test. Format: organism-based. Particulars: in vivo, 0.5 h.

Sequence of Kappa-type opioid receptor (Homo sapiens) (P41145 whole entry): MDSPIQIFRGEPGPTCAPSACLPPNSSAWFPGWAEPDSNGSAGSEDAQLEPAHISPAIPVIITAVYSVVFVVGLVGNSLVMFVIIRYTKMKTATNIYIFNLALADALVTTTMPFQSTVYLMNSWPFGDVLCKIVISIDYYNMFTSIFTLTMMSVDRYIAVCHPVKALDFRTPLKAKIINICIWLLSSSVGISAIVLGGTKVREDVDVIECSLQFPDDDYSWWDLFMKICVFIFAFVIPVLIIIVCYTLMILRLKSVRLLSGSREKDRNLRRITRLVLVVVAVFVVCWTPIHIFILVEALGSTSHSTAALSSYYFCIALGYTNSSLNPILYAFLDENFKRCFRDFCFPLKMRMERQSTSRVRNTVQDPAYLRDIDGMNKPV

As for `Oc1ccc(CCN(CCc2cccc(O)c2)CC2CC2)cc1`, the Ke in [1] came to 24.3 nM. Moreover, the inhibition result in the data set on Mus musculus [2] was “Active”. Besides, the inhibition result in the data set with Mus musculus [3] is “inactive”.

Turning to `CC(C)CCN(CCc1ccccc1)CCc1cccc(O)c1`, the inhibition entry in the data set on Mus musculus [4] is “Dose-dependent effect”.

For `CC(C)CCN(CCc1cccc(O)c1)CCc1cccc(O)c1`, the inhibition entry in the data set with Mus musculus [4] was “Dose-dependent effect”.

Regarding `Cl.Oc1cccc(CCN(CCc2ccccc2)CC2CCCC2)c1`, the inhibition entry with Mus musculus [4] is “Dose-dependent effect”. This compound yielded an Efficacy in [5] of 82.8%. Further, the inhibition entry in the data set on Mus musculus [6] was “inactive”. In the data set on Mus musculus [7], the Activity entry is “Non-Toxic”.

Take `Oc1ccc(CCN(CCc2cccc(O)c2)CC2CCC2)cc1`: the inhibition result in the data set with Mus musculus [4] is “Dose-dependent effect”.

`Oc1cccc(CCN(CCc2ccccc2)CC2CCC2)c1`: in the data set with Mus musculus [8], the Activity entry is on record as “Non-Toxic”.

In the case of `Oc1ccc(CCN(CCc2cccc(O)c2)CC2CCCCC2)cc1`, the inhibition entry in the data set with Mus musculus [4] was “Dose-dependent effect”. In [5], this compound returned an Efficacy of 84.3%.

For `c1ccc(CCN(CCc2ccccc2)CC2CCC2)cc1`, the Efficacy in [5] was determined as 91.9%.

For the compound `Oc1cccc(CCN(CCc2cccc(O)c2)CC2CCCC2)c1`, in the data set with Mus musculus [4], the inhibition result was “Dose-dependent effect”. Moreover, in data set [5], the Efficacy amounted to 80.4%.

For the compound `Oc1cccc(CCN(CCc2cccc(O)c2F)CC2CCC2)c1`, the inhibition entry in the data set on Mus musculus [4] was “Dose-dependent effect”.

Regarding `C=CCN(CCc1ccc(O)cc1)CCc1cccc(O)c1`, the Efficacy in data set [5] amounted to 29.8%.

`Cl.Oc1cccc(CCN(CCc2ccccc2)CC2CCCCC2)c1F`: the inhibition result in the data set on Mus musculus [4] is “Dose-dependent effect”. Also, the Activity result in the data set with Mus musculus [9] is given as “Non-Toxic”. In data set [5], this compound returned an Efficacy of 88.9%.

Take `Oc1cccc(CCN(CCc2cccc(O)c2)CC2CCC2)c1`: in the data set on Mus musculus [4], the inhibition result was “Dose-dependent effect”.

With `Cl.Oc1cccc(CCN(CCc2ccccc2)CC2CCC2)c1F`, the Activity result in the data set on Mus musculus [10] is reported as “Non-Toxic”. Further, the inhibition result in the data set on Mus musculus [4] is “Dose-dependent effect”. Moreover, in [5], the Efficacy stood at 66.1%.

Consider `Oc1cccc(CCN(CCc2ccccc2)CC2CC2)c1`, for which, in the data set on Mus musculus [11], the inhibition result was “inactive”. The inhibition result with Mus musculus [4] is “Dose-dependent effect”. Besides, in the data set with Mus musculus [12], the Activity result is on record as “Non-Toxic”.

Take `Oc1cccc(CCN(CCc2cccc(O)c2)CC2CC2)c1`: the inhibition result in the data set with Mus musculus [4] was “Dose-dependent effect”.

`Oc1cccc(CCN(CCc2cccc(O)c2)CC2CCCCC2)c1`: in the data set on Mus musculus [4], the inhibition result is “Dose-dependent effect”. In addition, in data set [5], the Efficacy came to 91.1%.

Consider `Cl.Oc1cccc(CCN(CCc2ccccc2)CC2CCCCC2)c1`, for which the inhibition entry in the data set with Mus musculus [13] was “inactive”. Moreover, the inhibition result in the data set on Mus musculus [4] is “Dose-dependent effect”. For the same compound, in the data set on Mus musculus [14], the Activity result was “Non-Toxic”.

With `Oc1cccc(CCN(CCc2ccccc2)Cc2ccccc2)c1`, the inhibition entry in the data set with Mus musculus [4] was “Dose-dependent effect”. The Efficacy in data set [5] was 79.5%.

Take `Oc1ccc(CCN(CCc2cccc(O)c2F)CC2CCC2)cc1`: the inhibition entry with Mus musculus [4] is “Dose-dependent effect”.
